Reference: ChEMBL document CHEMBL1629687, “Minigenome-based reporter system suitable for high-throughput screening of compounds able to inhibit Ebolavirus replication and/or transcription” (Antimicrob Agents Chemother, 2010)

Tests used:
Ebolavirus = assay: Antiviral activity against Ebolavirus infected in african green monkey COS1 cells assessed as inhibition of viral replication after 32 hrs by luciferase reporter gene assay; format: functional, COS-1
Method in brief: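 Ebola minigenome assay, not live virus: COS-1 cells in suspension were batch-transfected with minireplicon and NP/VP35/L support plasmids, then plated in 96-well format. Compounds in DMSO were added at 10 μM final; DMSO-only wells served as controls. Luciferase was read after 32 h. Percent inhibition = 1 − (compound-well signal / mean DMSO-well signal) × 100.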

[1] = Cytotoxicity against african green monkey COS1 cells assessed as reduction in cell viability after 32 hrs by luminescent assay; format: cell-based, COS-1; conditions: chlorocebus aethiops, read-out: INH
Method in brief: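 Parallel plates of batch-transfected COS-1 cells received the same compounds in DMSO (10 μM final). Cell viability was measured with the CellTiter-Glo luminescent assay to flag cytotoxicity.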

Structure (SMILES)	inhibition (INH) (Ebolavirus) [%]	cytotoxicity at 32 h [1] [%]
COc1cccc2c1C(=O)c1c(O)c3c(c(O)c1C2=O)C[C@@](O)(C(=O)CO)C[C@@H]3O[C@H]1C[C@H](N)[C@H](O)[C@H](C)O1.Cl [DOXORUBICIN HYDROCHLORIDE]	97	25
O=C1C=C2C(=CCOC2O)O1 (configuration not stated) [PATULIN]	89	20
CC[C@H]1CN2CCc3cc(OC)c(OC)cc3[C@@H]2C[C@@H]1C[C@H]1NCCc2cc(OC)c(OC)cc21.Cl.Cl [EMETINE HYDROCHLORIDE]	99	3
CC[C@@H](C(=O)[C@@H](C)[C@@H](O)[C@H](C)[C@@H]1O[C@@H]([C@@H](CC)C(=O)O)CC[C@@H]1C)[C@H]1O[C@]2(C=C[C@@H](O)[C@]3(CC[C@@](C)([C@H]4CC[C@](O)(CC)[C@H](C)O4)O3)O2)[C@H](C)C[C@@H]1C [SALINOMYCIN]	86	17
CC[C@H]1CN2CCc3cc(OC)c(OC)cc3[C@@H]2C[C@@H]1C[C@H]1NCCc2cc(O)c(OC)cc21.Cl.Cl [CEPHAELINE DIHYDROCHLORIDE]	99	14
Cc1c2ccncc2c(C)c2c1[nH]c1ccccc12 [ELLIPTECINE]	99	8
